Results: paper PMC5386783 (Nature medicine, 2016)
“And” between values parts separate entries of the source, which are not always exact repeats. Identical values can stand only once. Blank lines part the entries; values can stand above or below the compound they belong to.

Key:
activated caspases = settings: cited from earlier work
forebrain-specific hNPCs = type: cell-based, human
Summary of the method: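 Forebrain hNPCs were derived from iPSCs via embryoid bodies, rosettes and neurospheres. Monolayers were exposed to ZIKV FSS-13025 (MOI 0.04–0.08) ± test compound and immunostained 72 h later for ZIKV envelope, cleaved caspase-3 and DAPI; %Cas3+/DAPI cells, mean ± s.e.m., n = 3 cultures, one-way ANOVA. C1–2 iPSC forebrain organoids: exposed on day 18 for 24 h, fresh medium 9 more days, then fixed and immunostained.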

SNB-19 cells = assay: ATP content cell viability assay in ZIKV-infected SNB-19 cells; type: cell-based; settings: Homo sapiens, SNB-19, read-out: IC50, cell viability
[1] = cited from earlier work
[2] = test system: ZIKV-induced caspase-3 activity; assay: Caspase-3/7 activity assay in ZIKV-infected SNB-19 cells; type: cell-based; settings: Homo sapiens, SNB-19, read-out: IC50, caspase activity
Summary of the method: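 SNB-19 cells (250/well, PDL-coated 1536-well) were grown 16 h at 37 °C/5% CO2, given pin-transferred test compound for 30 min, then ZIKV at 2 FFU/cell for 6 h. Caspase-Glo 3/7 reagent was added for 30 min at room temperature and luminescence read. Uninfected cells were 0% and infected cells 100%. Confirmation used 11-point 1:3 dilutions, n = 3, and IC50 came from curve fits.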

[3] = oral delivery, BID, × 4 days; cited from earlier work
ZIKV [4] = assay: Time-of-addition experiment in SNB-19 cells; type: cell-based, Zika virus; settings: PRVABC59, MOI = 1, 10 μg/ml anti-AXL antibody, 2 μM Niclosamide, 92 μM PHA-690509
Summary of the method: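 SNB-19 cells received test compound or 10 μg/ml anti-AXL antibody either 1 h before or 4 h after PRVABC59 infection (MOI 1). NS1 was detected by western blot, and NS1/GAPDH band intensities were normalised to DMSO. n = 3 cultures; one-way ANOVA versus DMSO.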

ZIKV [5] = assay: ZIKV infection and production in hNPCs and astrocytes; type: cell-based, Zika virus; settings: PRVABC59
Summary of the method: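 Astrocytes were treated with test compound 1 h before PRVABC59 (MOI 0.5), fixed 24 h post-infection, and immunostained for ZIKV envelope protein with DAPI. Stained cells were counted. Virus released into culture supernatant was titrated as focus-forming units on Vero cells.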

ZIKV [6] = assay: ZIKV production from SNB-19 cells, focus-forming unit assay on Vero cells; type: cell-based, Zika virus; settings: for concentrations suppressing production of infectious ZIKV particles: PRVABC59, MOI = 0.5, 24 hours post infection
ZIKV [7] = assay: Intracellular ZIKV RNA levels; type: cell-based, Zika virus; settings: read-out: IC50, intracellular ZIKV RNA levels
Summary of the method: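 SNB-19 cells, astrocytes or hNPCs (~3×10^5/well, 12-well) were treated with test compound 1 h before ZIKV (MOI 0.5–1) and harvested 24–48 h post-infection. Total RNA (500–1000 ng) was reverse-transcribed with random hexamers. SYBR qPCR used ZIKV NS1 primers, with GAPDH as the endogenous control. Fold change was calculated by ΔΔCT, normalised to control cells.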

ZIKV [8] = assay: ZIKV NS1 expression; type: cell-based, Zika virus; settings: SNB-19 cells; three strains; dose-dependent
Summary of the method: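 SNB-19 cells were treated with titrated test compound 1 h before FSS-13025, PRVABC59 or MR766 (MOI 1) and harvested at 24 h for NS1 western blot. NS1/GAPDH bands were normalised to DMSO. Secreted NS1 in the medium after 24 h was measured by NS1 ELISA kit. n = 3 cultures; one-way ANOVA versus DMSO or the 0 μM group.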

astrocytes = assay: Astrocyte viability, compound toxicity; type: cell-based; settings: at levels lower than 3 μM
Summary of the method: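 Cells were seeded in 96-well plates and, one day later, treated with test compound for 24–48 h without virus. Viability was then read with a CellTiter-Glo luminescent ATP substrate.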

[9] = ref WHO http://apps.who.int/medicinedocs/en/d/Jh2922e/3.1.3.html; cited from earlier work
ZIKV [10] = assay: ZIKV production from iPSC-derived human astrocytes, FFU assay; type: cell-based, Zika virus; settings: read-out: IC50, ZIKV production upon infection of human astrocytes; PRVABC59
hNPC [11] = assay: hNPC proliferation after ZIKV infection with compound treatment; type: cell-based, human; settings: ZIKV-infected hNPCs
hNPC [12] = assay: hNPC proliferation in brain organoids, compound alone without ZIKV; type: cell-based, human; settings: PHA-690509 1 μM, Seliciclib 5 μM

SMILES: C[C@H](NC(=O)C(=O)Nc1ccccc1C(C)(C)C)C(=O)N[C@@H](CC(=O)O)C(=O)COc1c(F)c(F)cc(F)c1F [Emricasan]
activity against activated caspases in vitro (activated caspases): sub-to nano-molar activity | suppression of ZIKV replication (ZIKV antigen) (forebrain-specific hNPCs; 2D and 3D cultures): does not suppress ZIKV replication | number of active (cleaved) caspase-3-expressing forebrain-specific hNPCs (forebrain-specific hNPCs; infected by FSS13025, monolayer and 3D organoid cultures): reduced | IC50 (SNB-19 cells): 130 to 900 nM | tolerability in human trials [1]: well tolerated in human trials without significant adverse events | IC50 [2]: 130 to 900 nM | maximum concentration in human blood [3]: 2.36 μg/ml and 4.15 μM | overall concentration in human blood [3]: 1.90 μg/ml and 3.35 μM

IC50 (ZIKV [7]; Zika virus): 370 nM
SMILES: O=C(Nc1ccc([N+](=O)[O-])cc1Cl)c1cc(Cl)ccc1O [Niclosamide]
inhibition of ZIKV infection by time of addition (ZIKV [4]): effectively inhibited ZIKV infection when added either 1 hour before or 4 hours after virus inoculation | ZIKV infection and production in hNPCs and astrocytes (ZIKV [5]): inhibited ZIKV infection and production | concentrations suppressing production of infectious ZIKV particles (ZIKV [6]): sub-micromolar concentrations | inhibition of ZIKV as measured by NS1 expression (ZIKV [8]): inhibited all three strains of ZIKV | toxicity, astrocyte viability (astrocytes): minimal toxicity | mutagenic, teratogenic or embryotoxic potential [9]: not been shown to be mutagenic, teratogenic or embryotoxic

IC50 (ZIKV [10]): ~200 nM | IC50 (ZIKV [7]): 1720 nM
SMILES: CC(=O)Nc1ccc([C@H](C)C(=O)Nc2ncc(C(C)C)s2)cc1 [PHA-690509]
inhibition of ZIKV infection by time of addition (ZIKV [4]): effectively inhibited ZIKV infection when added either 1 hour before or 4 hours after virus inoculation | ZIKV infection and production in hNPCs and astrocytes (ZIKV [5]): inhibited ZIKV infection and production | concentrations suppressing production of infectious ZIKV particles (ZIKV [6]): sub-micromolar concentrations | inhibition of ZIKV as measured by NS1 expression (ZIKV [8]): inhibited all three strains of ZIKV | rescue of ZIKV-induced reduction in hNPC proliferation (hNPC [11]): partially rescued | toxicity, astrocyte viability (astrocytes): minimal toxicity

SMILES: CC(C)c1nn(-c2c(Cl)cccc2Cl)c2nc(Cc3ccc(OCCO)cc3)[nH]c(=O)c12 [RGB-286147]
IC50 (ZIKV [6]; read-out: IC50, ZIKV production): 27 nM

SMILES: CC[C@H](CO)Nc1nc(NCc2ccccc2)c2ncn(C(C)C)c2n1 [Seliciclib]
rescue of ZIKV-induced reduction in hNPC proliferation (hNPC [11]): partially rescued | effect of treatment alone on hNPC proliferation in brain organoids (hNPC [12]): minimal effect
